# Results as given in ChEMBL document CHEMBL1153724, “Multivalent binding oligomers inhibit HIV Tat-TAR interaction critical for viral replication” (Bioorg Med Chem Lett, 2009).
# pEC50, pIC50: −log10 of the molar value. The source made the active and inactive calls. No cut-off for these calls is given here.
# What was measured:
# Nucleic Acid [1] = test: Inhibition of fluorescein labeled Tat-peptide binding to HIV1 TAR RNA after 60 mins by FRET assay; type: nucleic-acid assay, Human immunodeficiency virus 1
# How it was run: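 Competition assay: inhibition of association between TAR RNA and a fluorescently labeled Tat-derived peptide, read by fluorescence; IC50 values derived.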
# [2] = Cytotoxicity in human HeLa cells transfected with HIV Rev-LTR by FITC-conjugated DAPI staining by fluorescence microscopy; type: cell-based; conditions: read-out: TC50 (the source's name)
# [3] = system: Human immunodeficiency virus 1; test: Antiviral activity against HIV1 JV1083 infected in PBMCs assessed as reverse transcriptase activity after 7 days by XTT assay; type: functional, organism-based; conditions: Human immunodeficiency virus 1, JV1083, 168 h
# [4] = system: Human immunodeficiency virus 1; test: Antiviral activity against HIV1 HT/92/599 infected in PBMCs assessed as reverse transcriptase activity after 7 days by XTT assay; type: functional, organism-based; conditions: Human immunodeficiency virus 1, HT/92/599, 168 h
# [5] = system: Human immunodeficiency virus 1; test: Antiviral activity against HIV1 BCF02 infected in PBMCs assessed as reverse transcriptase activity after 7 days by XTT assay; type: functional, organism-based; conditions: Human immunodeficiency virus 1, BCF02, 168 h
# PBMC = test: Cytotoxicity against human PBMC cells by XTT assay; type: cell-based
# Nucleic Acid [6] = test: Inhibition of fluorescein labeled Rev binding to HIV1 RRE RNA assessed as decrease of fluorescent anisotropy at 20 uM after 1 hour by fluorescence polarization-based assay; type: nucleic-acid assay, Human immunodeficiency virus 1
# How it was run: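 Competition assay tracking Rev binding to RRE by fluorescence; tested up to 20 μM.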
# [7] = system: Human immunodeficiency virus 1; test: Antiviral activity against HIV1 UG/92/029 infected in PBMCs assessed as reverse transcriptase activity after 7 days by XTT assay; type: functional, organism-based; conditions: Human immunodeficiency virus 1, UG/92/029, 168 h
# [8] = Cytotoxicity in human HeLa cells transfected with HIV Tat-LTR by FITC-conjugated DAPI staining by fluorescence microscopy; type: cell-based; conditions: read-out: TC50 (the source's name)
# [9] = system: Human immunodeficiency virus 1; test: Antiviral activity against HIV1 Ba-L infected in PBMCs assessed as reverse transcriptase activity after 7 days by MTS assay; type: functional, organism-based; conditions: Human immunodeficiency virus 1, Ba-L, 168 h
# [10] = Inhibition of HIV1 Rev transfected in human HeLa cells after 48 hrs by duel luciferase reporter gene assay; type: cell-based; conditions: Human immunodeficiency virus 1, HeLa
# How it was run: (§1)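 Analogous stably modified HeLa dual-luciferase system for Rev-RRE function, used as a specificity control; activity followed by luminescence up to 100 μM.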
# [11] = system: Human immunodeficiency virus 1; test: Inhibition of HIV1 viral entry into the human TZM-bl cells assessed as decrease of luminescence at 25 uM after 18 hrs by luciferase reporter gene assay; type: functional, organism-based
# How it was run: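 Viral entry checked in TZM-bl cells with a cell-based entry inhibition assay at concentrations up to 25 μM.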
# [12] = system: Human immunodeficiency virus 1; test: Antiviral activity against HIV1 CMU06 infected in PBMCs assessed as reverse transcriptase activity after 7 days by XTT assay; type: functional, organism-based; conditions: Human immunodeficiency virus 1, CMU06, 168 h
# [13] = system: Human immunodeficiency virus 1; test: Antiviral activity against HIV1 UG/92/001 infected in PBMCs assessed as reverse transcriptase activity after 7 days by XTT assay; type: functional, organism-based; conditions: Human immunodeficiency virus 1, UG/92/001, 168 h
# [14] = system: Human immunodeficiency virus 1; test: Antiviral activity against HIV1 BR/93/020 infected in PBMCs assessed as reverse transcriptase activity after 7 days by XTT assay; type: functional, organism-based; conditions: Human immunodeficiency virus 1, BR/93/020, 168 h
# [15] = system: Human immunodeficiency virus 1; test: Antiviral activity against HIV1 97ZA003 infected in PBMCs assessed as reverse transcriptase activity after 7 days by XTT assay; type: functional, organism-based; conditions: Human immunodeficiency virus 1, 97ZA003, 168 h
# Nucleic Acid [16] = test: Induction of aggregation of 32P labeled HIV1 TAR RNA after 60 mins by native gel electrophoresis; type: nucleic-acid assay, Human immunodeficiency virus 1
# Nucleic Acid [17] = test: Selectivity for HIV1 TAR RNA over HIV1 RRE RNA; type: nucleic-acid assay; conditions: Human immunodeficiency virus 1
# HeLa = test: Inhibition of HIV1 Rev transfected in human HeLa cells up to 100 uM after 48 hrs by duel luciferase reporter gene assay; type: cell-based; conditions: Human immunodeficiency virus 1; how it was run: as §1
SMILES,pEC50 (Nucleic Acid [1]),pIC50 (Nucleic Acid [6]),pIC50 [10],CC50 [2],pIC50 (PBMC),CC50 [8],pIC50 [9],further results
C[C@H](N)CN[C@@H](C)CN[C@@H](C)CN[C@@H](C)CN[C@@H](C)CN[C@H](CNCCC(N)=O)Cc1ccc(O)cc1,4.86,–,–,–,–,–,–,–
NC(=O)CCNC[C@H](Cc1ccc(O)cc1)NC[C@H](Cc1ccc(O)cc1)NC[C@H](Cc1ccc(O)cc1)NC[C@H](Cc1ccc(O)cc1)NC[C@H](Cc1ccc(O)cc1)NC[C@@H](N)Cc1ccc(O)cc1,5.77,< 4.70,4.47,> 100 µM,4.12,> 100 µM,5.70,pEC50 (Nucleic Acid [16]): 4.40; pIC50 [3]: 4.88; pIC50 [4]: 5.06; pIC50 [5]: 4.72; Selectivity Index (Nucleic Acid [17]): 20; pIC50 [7]: 5.17; inhibition [11]: inactive; pIC50 [12]: 4.72; pIC50 [13]: 5.22; pIC50 [14]: 5.33; pIC50 [15]: 4.57
NCCCC[C@@H](CN[C@H](CN[C@H](CN[C@H](CNCCC(N)=O)Cc1ccc(O)cc1)Cc1ccc(O)cc1)Cc1ccc(O)cc1)NC[C@H](Cc1c[nH]c2ccccc12)NC[C@@H](N)Cc1ccc(O)cc1,6.52,–,–,–,–,–,–,–
NCCCC[C@@H](CN[C@H](CNCCC(N)=O)Cc1ccc(O)cc1)NC[C@H](Cc1ccc(O)cc1)NC[C@H](CCCCN)NC[C@H](Cc1c[nH]c2ccccc12)NC[C@@H](N)Cc1ccc(O)cc1,6.62,–,–,–,–,12 µM,–,–
NC(=O)CCNC[C@H](Cc1ccc(O)cc1)NC[C@H](Cc1ccc(O)cc1)NC[C@H](Cc1ccc(O)cc1)NC[C@@H](N)Cc1ccc(O)cc1,5.05,< 4.70,–,–,4.34,–,4.96,pEC50 (Nucleic Acid [16]): 3.35
C[C@@H](CN[C@H](CN[C@H](CN[C@H](CNCCC(N)=O)Cc1ccc(O)cc1)Cc1ccc(O)cc1)Cc1ccc(O)cc1)NC[C@H](Cc1ccc(O)cc1)NC[C@H](Cc1ccc(O)cc1)NC[C@H](Cc1ccc(O)cc1)NC[C@@H](N)Cc1ccc(O)cc1,6.74,–,–,–,–,2.4 µM,–,–
NC(=O)CCNC[C@H](Cc1ccc(O)cc1)NC[C@H](Cc1ccc(O)cc1)NC[C@@H](N)Cc1ccc(O)cc1,4.08,< 4.30,< 4.00,> 100 µM,–,> 100 µM,–,pEC50 (Nucleic Acid [16]): 3.31
NC(=O)CCNC[C@H](Cc1ccc(O)cc1)NC[C@H](Cc1ccc(O)cc1)NC[C@H](Cc1ccc(O)cc1)NC[C@H](Cc1ccc(O)cc1)NC[C@H](Cc1ccc(O)cc1)NC[C@H](Cc1ccc(O)cc1)NC[C@@H](N)Cc1ccc(O)cc1,6.33,–,–,–,–,–,–,–
NC(=O)CCNC[C@H](Cc1ccc(O)cc1)NC[C@H](Cc1ccc(O)cc1)NC[C@H](Cc1ccc(O)cc1)NC[C@H](Cc1ccc(O)cc1)NC[C@H](Cc1ccc(O)cc1)NC[C@H](Cc1ccc(O)cc1)NC[C@H](Cc1ccc(O)cc1)NC[C@@H](N)Cc1ccc(O)cc1,6.74,–,–,–,–,–,–,–
NCCCC[C@@H](CN[C@H](CNCCC(N)=O)Cc1ccc(O)cc1)NC[C@H](Cc1ccc(O)cc1)NC[C@H](CCCCN)NC[C@H](Cc1ccc(O)cc1)NC[C@@H](N)Cc1ccc(O)cc1,6.44,–,–,–,–,38 µM,–,–

# The next lines start with results.
pEC50 (Nucleic Acid [1]),pIC50 (Nucleic Acid [6]),pIC50 [10],SMILES,CC50 [2],pIC50 (PBMC),CC50 [8],pIC50 [9],further results
6.30,< 4.70,4.22,C[C@@H](CN[C@H](CN[C@H](CN[C@H](CNCCC(N)=O)Cc1ccc(O)cc1)Cc1ccc(O)cc1)Cc1ccc(O)cc1)NC[C@H](Cc1ccc(O)cc1)NC[C@H](Cc1ccc(O)cc1)NC[C@@H](N)Cc1ccc(O)cc1,> 100 µM,4.26,> 100 µM,5.40,pIC50 [3]: 4.92; pIC50 [4]: 5.35; pIC50 [5]: 4.79; pIC50 [7]: 5.64; inhibition [11]: inactive; pIC50 [12]: 4.74; pIC50 [13]: 5.64; pIC50 [14]: 5.29; pIC50 [15]: 4.60
5.49,–,–,C[C@H](N)CN[C@H](CN[C@H](CN[C@H](CN[C@H](CN[C@H](CNCCC(N)=O)Cc1ccc(O)cc1)Cc1ccc(O)cc1)Cc1ccc(O)cc1)Cc1ccc(O)cc1)Cc1ccc(O)cc1,–,–,–,–,–
5.79,< 4.70,< 4.00,C[C@@H](CN[C@H](CN[C@H](CN[C@H](CNCCC(N)=O)Cc1ccc(O)cc1)Cc1ccc(O)cc1)Cc1ccc(O)cc1)NC[C@H](Cc1ccc(O)cc1)NC[C@@H](N)Cc1ccc(O)cc1,> 100 µM,4.25,> 100 µM,5.30,pIC50 [3]: 4.75; pIC50 [4]: 4.90; pIC50 [5]: 4.70; inhibition (HeLa): inactive; Selectivity Index (Nucleic Acid [17]): 20; pIC50 [7]: 5.35; inhibition [11]: inactive; pIC50 [12]: 5.11; pIC50 [13]: 5.29; pIC50 [14]: 5.12; pIC50 [15]: 4.49
5.40,–,–,C[C@@H](CN[C@H](CN[C@H](CN[C@H](CN[C@H](CNCCC(N)=O)Cc1ccc(O)cc1)Cc1ccc(O)cc1)Cc1ccc(O)cc1)Cc1ccc(O)cc1)NC[C@@H](N)Cc1ccc(O)cc1,–,–,–,–,–
5.53,< 4.70,< 4.00,NC(=O)CCNC[C@H](Cc1ccc(O)cc1)NC[C@H](Cc1ccc(O)cc1)NC[C@H](Cc1ccc(O)cc1)NC[C@H](Cc1ccc(O)cc1)NC[C@@H](N)Cc1ccc(O)cc1,> 100 µM,4.17,> 100 µM,5.05,pEC50 (Nucleic Acid [16]): 3.66
6.35,–,< 4.00,NCCCC[C@@H](CN[C@H](CN[C@H](CN[C@H](CNCCC(N)=O)Cc1ccc(O)cc1)Cc1ccc(O)cc1)Cc1ccc(O)cc1)NC[C@H](Cc1ccc(O)cc1)NC[C@@H](N)Cc1ccc(O)cc1,> 100 µM,4.10,> 100 µM,5.15,–
5.48,–,–,C[C@@H](CN[C@H](CN[C@H](CNCCC(N)=O)Cc1ccc(O)cc1)Cc1ccc(O)cc1)NC[C@H](Cc1ccc(O)cc1)NC[C@H](Cc1ccc(O)cc1)NC[C@@H](N)Cc1ccc(O)cc1,–,–,–,–,–
5.71,–,–,C[C@@H](CN[C@H](CNCCC(N)=O)Cc1ccc(O)cc1)NC[C@H](Cc1ccc(O)cc1)NC[C@H](Cc1ccc(O)cc1)NC[C@H](Cc1ccc(O)cc1)NC[C@@H](N)Cc1ccc(O)cc1,–,–,–,–,–
